≈ marks a conversion by molar mass, not a printed value.

This test concerns Mycobacterium tuberculosis. In words: Antimycobacterial against multidrug resistant Mycobacterium tuberculosis by agar dilution method. Type of test: functional. The method in brief: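 Strain was an MDR-TB clinical isolate resistant to isoniazid and rifampicin, among other drugs. MIC read by agar dilution, run in triplicate.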
(In general: Agar dilution tests growth on a series of plates holding different concentrations.)
Take `CN1CCC(=O)[C@]2(C1)[C@@H](c1ccc(Cl)cc1Cl)[C@@H]1CCCN1[C@@]21C(=O)Nc2ccccc21`: the MIC (as a rule, the smallest concentration in the dilution series that meets the test's criterion for growth inhibition) was found to be 1.66 µM (≈ 0.781 µg/mL).
The compound `CN1CCC(=O)[C@]2(C1)[C@@H](c1ccc(Cl)cc1Cl)CN(C)[C@@]21C(=O)Nc2ccccc21` gave a minimum inhibitory concentration (MIC) of 0.88 µM (≈ 0.391 µg/mL).
For `CN1CCC(=O)[C@]2(C1)[C@@H](c1ccccc1Cl)[C@@H]1CCCN1[C@@]21C(=O)Nc2ccccc21` the value was 3.58 µM (≈ 1.56 µg/mL); for `CC[C@@H](CO)NCCN[C@@H](CC)CO` [ETHAMBUTOL], 61.2 µM (≈ 12.5 µg/mL); for `NNC(=O)c1ccncc1` [ISONIAZID], 11.4 µM (≈ 1.56 µg/mL).
For `NC(=O)c1cnccn1` [PYRAZINAMIDE] the value was 406 µM (≈ 50 µg/mL).

Values taken from ChEMBL document CHEMBL1153639, “A facile synthesis and antimycobacterial evaluation of novel spiro-pyrido-pyrrolizines and pyrrolidines” (2009).
